Data published in ChEMBL document CHEMBL1124367, “Design, synthesis, and testing of potential antisickling agents. 7. Ethacrynic acid analogues” (J Med Chem, 1989).

Key:
[1] = Solubility ratio of the sickle cell haemoglobin with compound to sickle cell haemoglobin with out compound at 3 mM; type: ADME; details: 3000 µM
In short: (§1)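 HbS purified from red cells by DEAE-Sephacel chromatography and held in 150 mM phosphate, pH 7.4. Compound was added as its sodium salt in 0.15 M phosphate, pH 7.4, and incubated with HbS overnight at 4°C. Samples were sealed in EPR tubes and spun at 150000 g for 2.5 h at 35°C.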

[2] = Solubility ratio for sickle cell haemoglobin in presence and absence of compound; type: ADME; in short: as §1
[3] = Solubility ratio of the sickle cell haemoglobin with compound to sickle cell haemoglobin with out compound at 7 mM; type: ADME; details: 7000 µM; in short: as §1
[4] = (§2) Solubility ratio of the sickle cell haemoglobin with compound to sickle cell haemoglobin with out compound at 9 mM; type: ADME; details: 9000 µM; in short: as §1
[5] = as §2; type: ADME; details: 9000 µM; remark: listed apart in the source
In short: as §1, with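 “4°C. Sodium dithionite was then added (final 58.88 mM, final HbS about 24 g%).” for “4°C.”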

[6] = Solubility ratio of the sickle cell haemoglobin with compound to sickle cell haemoglobin with out compound at 10 mM; type: ADME; details: 10000 µM
In short: as §1, with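 “4°C. Sodium dithionite was then added (final 58.88 mM, final HbS about 24 g%).” for “4°C.”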

Canis familiaris [7] = test: Diuretic activity of compound measured in dog urine after intravenous administration of 5 mg/kg
Canis familiaris [8] = test: Diuretic activity of compound measured in dog urine after intravenous injection of 5 mg/kg; type: functional, Canis lupus familiaris
[9] = Solubility ratio of the sickel cell haemoglobin with compound to sickle cell haemoglobin with out compound at 3 mM; type: ADME; details: 3000 µM
In short: as §1, with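 “4°C. Sodium dithionite was then added (final 58.88 mM, final HbS about 24 g%).” for “4°C.”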

[10] = Solubility ratio of the sickell cell haemoglobin with compound to sickle cell haemoglobin with out compound at 5 mM; type: ADME; details: 5000 µM
In short: as §1, with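 “4°C. Sodium dithionite was then added (final 58.88 mM, final HbS about 24 g%).” for “4°C.”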

[11] = Solubility ratio of the sickell cell haemoglobin with compound to sickle cell haemoglobin with out compound at 7 mM; type: ADME; details: 7000 µM
In short: as §1, with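 “4°C. Sodium dithionite was then added (final 58.88 mM, final HbS about 24 g%).” for “4°C.”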

[12] = Solubility ratio of the sickell cell haemoglobin with compound to sickle cell haemoglobin with out compound at 9 mM; type: ADME; details: 9000 µM
In short: as §1, with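 “4°C. Sodium dithionite was then added (final 58.88 mM, final HbS about 24 g%).” for “4°C.”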

[13] = Solubility ratio of the sickle cell haemoglobin with compound to sickell cell haemoglobin with out compound at 10 mM; type: ADME; details: 10000 µM
In short: as §1, with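 “4°C. Sodium dithionite was then added (final 58.88 mM, final HbS about 24 g%).” for “4°C.”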

[14] = Solubility ratio of the sickle cell haemoglobin with compound to sickell cell haemoglobin with out compound at 5 mM; type: ADME; details: 5000 µM
In short: as §1, with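 “4°C. Sodium dithionite was then added (final 58.88 mM, final HbS about 24 g%).” for “4°C.”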

[15] = Solubility ratio of the sickle cell haemoglobin with compound to sickle cell haemoglobin without compound at 5 mM; type: ADME; details: 5000 µM
In short: as §1, with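 “4°C. Sodium dithionite was then added (final 58.88 mM, final HbS about 24 g%).” for “4°C.”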

Structure (SMILES): C=C(CC)C(=O)c1ccc(OC2(C(=O)O)CCC2)c(Cl)c1Cl
- Solubility ratio [1]: 1.08
- Solubility ratio [2]: 1.127
- Solubility ratio [3]: 1.147
- Solubility ratio [4]: 1.202

Structure (SMILES): C=C(CCC)C(=O)c1ccc(OC2(C(=O)O)CCC2)c(Cl)c1Cl
- Solubility ratio [1]: 1.057
- Solubility ratio [2]: 1.085
- Solubility ratio [3]: 1.099
- Solubility ratio [4]: 1.143

Structure (SMILES): CC/C(=C/c1ccc(C(=O)O)cc1Cl)[N+](=O)[O-]
- Solubility ratio [1]: 1.052
- Solubility ratio [2]: 1.1
- Solubility ratio [3]: 1.106
- Solubility ratio [5]: 1.15

Structure (SMILES): O=C(c1cccs1)c1cc2c(c(Cl)c1Cl)OC(C(=O)O)C2 (stereo unspecified)
- Solubility ratio [2]: 1.076
- Solubility ratio [6]: 1.08
- Diuretic activity (Canis familiaris [7]): 0

Structure (SMILES): CCC1=C(c2ccc(OCCCC(=O)O)c(Cl)c2Cl)OC(CC)(C(=O)c2ccc(OCCCC(=O)O)c(Cl)c2Cl)CC1 (stereo unspecified)
- Solubility ratio [2]: 1.059
- Solubility ratio [4]: 1.039

Structure (SMILES): C=C(CC)C(=O)c1c(Cl)cc(Cl)cc1OCC(=O)O
- Solubility ratio [1]: 1.048
- Solubility ratio [2]: 1.08
- Solubility ratio [3]: 1.103
- Solubility ratio [4]: 1.129

Structure (SMILES): C=C(CCC)C(=O)c1ccc(OCCCC(=O)O)c(Cl)c1Cl
- Solubility ratio [1]: 1.082
- Solubility ratio [2]: 1.115
- Solubility ratio [3]: 1.155
- Solubility ratio [4]: 1.149

Structure (SMILES): CC(C)C(Br)C(=O)c1ccc(OCC(=O)O)c(Cl)c1Cl (stereo unspecified)
- Diuretic activity (Canis familiaris [8]): 3
- Solubility ratio [2]: 0.966
- Solubility ratio [6]: 0.983

Structure (SMILES): C=C(CC)C(=O)c1ccc(OCCCC(=O)NCC(=O)O)c(Cl)c1Cl
- Solubility ratio [1]: 1.107
- Solubility ratio [2]: 1.224
- Solubility ratio [3]: 1.287
- Solubility ratio [4]: 1.309

Structure (SMILES): CC/C(=C/c1ccc(OCC(=O)O)c(OC)c1)[N+](=O)[O-]
- Solubility ratio [1]: 1.085
- Solubility ratio [2]: 1.128
- Solubility ratio [3]: 1.159
- Solubility ratio [4]: 1.207

Structure (SMILES): CCC(CN(C)C)C(=O)c1ccc(OCC(=O)O)c(Cl)c1Cl.Cl (stereo unspecified)
- Diuretic activity (Canis familiaris [8]): 4
- Solubility ratio [2]: 1.018
- Solubility ratio [6]: 1.168

Structure (SMILES): C/C(=C/c1ccc(OCC(=O)O)cc1)[N+](=O)[O-]
- Diuretic activity (Canis familiaris [8]): 1
- Solubility ratio [1]: 1.038
- Solubility ratio [2]: 1.076
- Solubility ratio [3]: 1.075
- Solubility ratio [4]: 1.099

Structure (SMILES): C=C(CC)C(=O)c1ccc(OCCCCC(=O)O)c(Cl)c1Cl
- Solubility ratio [1]: 1.081
- Solubility ratio [2]: 1.129
- Solubility ratio [3]: 1.2
- Solubility ratio [4]: 1.308

Structure (SMILES): C=C(CC)C(=O)c1ccc(OCCN(CC)CC)c(Cl)c1Cl
- Solubility ratio [1]: 1.073
- Solubility ratio [2]: 1.077
- Solubility ratio [3]: 1.089
- Solubility ratio [4]: 1.113

Structure (SMILES): C=C(CC)C(=O)c1ccc(OCCCCCC(=O)O)c(Cl)c1Cl
- Solubility ratio [2]: 1.086
- Solubility ratio [3]: 1.125
- Solubility ratio [4]: 1.164
- Solubility ratio [9]: 1.063

Structure (SMILES): CC1(C2CCCC2)Cc2cc(OCC(=O)O)c(Cl)c(Cl)c2C1=O (stereo unspecified)
- Solubility ratio [2]: 1.01
- Solubility ratio [6]: 1.015
- Diuretic activity (Canis familiaris [7]): 2

Structure (SMILES): CC(=O)C(=Cc1ccc(OCC(=O)O)c(Cl)c1Cl)C(C)=O
- Diuretic activity (Canis familiaris [8]): 6

Structure (SMILES): C=C(CC)C(=O)c1ccc(OCCC(=O)O)c(Cl)c1Cl
- Solubility ratio [1]: 1.112
- Solubility ratio [10]: 1.145
- Solubility ratio [11]: 1.188
- Solubility ratio [12]: 1.302

Structure (SMILES): CCC1=C(c2ccc(OCC(=O)O)c(Cl)c2Cl)OC(CC)(C(=O)c2ccc(OCC(=O)O)c(Cl)c2Cl)CC1 (stereo unspecified)
- Diuretic activity (Canis familiaris [8]): 0
- Solubility ratio [13]: 0.996
- Solubility ratio [14]: 0.993

Structure (SMILES): C=C(CC)C(=O)c1ccc(OCCCC(=O)O)c(Cl)c1Cl
- Solubility ratio [1]: 1.084
- Solubility ratio [2]: 1.122
- Solubility ratio [3]: 1.168
- Solubility ratio [4]: 1.196

Structure (SMILES): CC1(C2CCCC2)Cc2cc(OCCCC(=O)O)c(Cl)c(Cl)c2C1=O (stereo unspecified)
- Solubility ratio [2]: 0.961
- Solubility ratio [6]: 1.006

Structure (SMILES): CC/C(=C/c1ccc(OCC(=O)O)c(Cl)c1Cl)[N+](=O)[O-]
- Solubility ratio [1]: 1.051
- Solubility ratio [2]: 1.086
- Solubility ratio [3]: 1.096
- Solubility ratio [4]: 1.131

Structure (SMILES): C/C=C(\CC)C(=O)c1ccc(OCC(=O)O)c(Cl)c1Cl
- Diuretic activity (Canis familiaris [8]): 5
- Solubility ratio [1]: 1.017
- Solubility ratio [2]: 1.033
- Solubility ratio [3]: 1.062
- Solubility ratio [4]: 1.078

Structure (SMILES): C=CC(=O)c1ccc(OCC(=O)O)c(Cl)c1Cl
- Solubility ratio [1]: 1.033
- Solubility ratio [2]: 1.06
- Solubility ratio [3]: 1.067
- Solubility ratio [4]: 1.095

Structure (SMILES): CCC1=Cc2cc(OCC(=O)O)c(Cl)c(Cl)c2C1=O
- Diuretic activity (Canis familiaris [8]): 5
- Solubility ratio [1]: 1.074
- Solubility ratio [2]: 1.09
- Solubility ratio [3]: 1.103
- Solubility ratio [4]: 1.12

Structure (SMILES): CCC(SC)C(=O)c1ccc(OCC(=O)O)c(Cl)c1Cl (stereo unspecified)
- Solubility ratio [2]: 1.016
- Solubility ratio [6]: 1.073

Structure (SMILES): C=C(CC)C(=O)c1ccc(OCC(=O)NCC(=O)O)c(Cl)c1Cl
- Diuretic activity (Canis familiaris [8]): 3
- Solubility ratio [1]: 1.109
- Solubility ratio [2]: 1.145
- Solubility ratio [3]: 1.222
- Solubility ratio [4]: 1.327

Structure (SMILES): CCC(C)C(=O)c1ccc(OCC(=O)O)c(Cl)c1Cl (stereo unspecified)
- Diuretic activity (Canis familiaris [8]): 2
- Solubility ratio [15]: 1.061
- Solubility ratio [6]: 1.088

Structure (SMILES): CCC(C(=O)c1ccc(OCC(=O)O)c(Cl)c1Cl)S(C)(=O)=O (stereo unspecified)
- Solubility ratio [13]: 1.052
- Solubility ratio [14]: 1.029

Structure (SMILES): C=C(CC)C(=O)c1ccc(OC(C)(C)C(=O)O)c(Cl)c1Cl
- Diuretic activity (Canis familiaris [8]): 0
- Solubility ratio [1]: 1.05
- Solubility ratio [2]: 1.094
- Solubility ratio [3]: 1.183
- Solubility ratio [4]: 1.237

Structure (SMILES): C=C(CC)C(=O)c1ccc(OCC(=O)O)c(Cl)c1Cl [ETHACRYNIC ACID]
- Diuretic activity (Canis familiaris [8]): 6
- Solubility ratio [1]: 1.07
- Solubility ratio [2]: 1.125
- Solubility ratio [3]: 1.151
- Solubility ratio [4]: 1.184

Structure (SMILES): CC1(c2ccccc2)Cc2cc(OCC(=O)O)c(Cl)c(Cl)c2C1=O (stereo unspecified) [INDACRINONE]
- Solubility ratio [2]: 0.989
- Solubility ratio [6]: 1
- Diuretic activity (Canis familiaris [7]): 3
